Compound activity from PubChem BioAssay.
Compounds with a hit are over-represented: about 2.2% of the library has one in this group of screens.
HIV Env fusion – blocks HIV Env-driven cell-cell fusion | HeLa-JRFL Env/CEM21 cell fusion, luciferase | inhibition, % at 12.3 µM | 360,000 tested, 1.1% active | AID 651610;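 active = mean replicate inhibition score of at least 50 and every replicate individually at or above 50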
NR2E3 ag-1 – human photoreceptor-specific nuclear receptor agonism; inhibition of corepressor binding, % at 3.98 µM; 360,000 tested, 0.35% active; Q9Y5X4; CHO-S Gal4-NCOR/VP16-NR2E3 two-hybrid, luciferase;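 active = inhibition above the mean of all tested compounds plus 3 SD, cut at about 70% in these data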;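 note: higher means lower luciferase signal from less NR2E3 corepressor binding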
Target sequence (Q9Y5X4 whole entry, looked up, the tested form may be a part): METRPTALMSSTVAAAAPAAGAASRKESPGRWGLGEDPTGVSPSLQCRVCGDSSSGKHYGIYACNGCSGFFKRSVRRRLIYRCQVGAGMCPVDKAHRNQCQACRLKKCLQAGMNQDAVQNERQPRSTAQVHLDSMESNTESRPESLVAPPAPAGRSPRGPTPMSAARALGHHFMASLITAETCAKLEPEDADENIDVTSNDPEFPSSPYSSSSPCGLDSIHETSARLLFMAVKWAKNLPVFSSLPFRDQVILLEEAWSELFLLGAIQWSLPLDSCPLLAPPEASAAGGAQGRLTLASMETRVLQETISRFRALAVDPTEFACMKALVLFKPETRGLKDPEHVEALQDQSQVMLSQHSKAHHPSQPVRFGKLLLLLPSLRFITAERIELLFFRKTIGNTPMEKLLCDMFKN
V-ATPase pH – alters yeast V-ATPase proton transport; AID 504577; 350,000 tested, 0.37% active; S. cerevisiae, pHLuorin cytosolic pH fluorescence; response, % at 10 µM; in the data active = response mostly above about 7.3%, no sharp cut-off; inactive = mostly below about 5.4%; note: actives read high
FXN GAA850 act – increases GAA850 frataxin promoter reporter activity | HEK293 lucGAA850 FXN promoter luciferase reporter, 24 h; percent of 10 µM SAHA response | activation, % at 6 µM | 360,000 tested, 0.56% active;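 active = activation above the average of all compounds screened plus 3 SD, cutoff fixed separately per campaign, cut at about 7.5% in these data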
NR2E3 ag-2 – agonists of human nuclear receptor NR2E3; Q9Y5X4; GST-NR2E3/biotin-RetCOR TR-FRET, 1536-well; 320,000 tested, 0.12% active; inhibition of corepressor binding, % at 4.78 µM;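 active = percent inhibition above the cutoff of mean plus 3 SD of all tested compounds, set per screening campaign, cut at about 20% in these data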
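Test system: GST-NR2E3 and biotin-RetCOR proteins | Quantity: 1.35 nM GST-tagged NR2E3 final | Medium: Tris pH 7.5 | Also added: 7 nM biotin-RetCOR | Dosing: Compound at 4.8 µM, single dose | Timing: 5 h at 4 °C | Detection: Time-resolved FRET | Read-out basis: Percent inhibition | Benchmarks: Biotin wells as high control, 0.6% DMSO wells as low control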
GalR3 antag – antagonists of human GalR3 | O60755 | HEK293 GalR3-CNG cAMP membrane potential fluorescence; galR3 body fused to GalR1 C-terminus | inhibition, % at 3 µM | 360,000 tested, 0.44% active | AID 651719;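 active = inhibition above the screen-wide average plus 3 SD, cut at about 13% in these data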;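 note: forskolin and galanin both at EC90 stimulate the cells; cAMP rise reported by CNG channel membrane potential dye signal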
Target sequence (O60755 1-299 limits assumed): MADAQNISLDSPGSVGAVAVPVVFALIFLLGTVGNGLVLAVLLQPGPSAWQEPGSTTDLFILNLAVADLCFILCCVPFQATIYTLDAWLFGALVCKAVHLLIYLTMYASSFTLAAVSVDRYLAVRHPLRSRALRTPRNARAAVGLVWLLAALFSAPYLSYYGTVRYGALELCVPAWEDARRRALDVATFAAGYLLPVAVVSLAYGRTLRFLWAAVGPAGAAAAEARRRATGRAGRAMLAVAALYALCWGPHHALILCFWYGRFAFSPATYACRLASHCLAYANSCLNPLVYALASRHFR
NR2E3 ag confirm – NR2E3 agonism confirmed in two-hybrid assay. shares compounds with NR2E3 ag-1. CHO-S mammalian two-hybrid NR2E3-NCOR, luciferase luminescence. inhibition, % at 3.98 µM. 2,300 tested, 51% active. AID 624378;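 active = average inhibition above a cutoff equal to the mean inhibition of all tested compounds plus one SD, cut at about 70% in these data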
GAL4-VP16 luc – GAL4-VP16 reporter inhibition in NR2E3 agonist counterscreen. 2,300 tested, 29% active. inhibition, % at 3.98 µM. CHO-S GAL4-VP16 luciferase reporter, luminescence. AID 624379. shares compounds with NR2E3 ag-1;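 active = mean inhibition above a cutoff equal to the average over all tested compounds plus one standard deviation, cut at about 70% in these data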;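 note: luciferase from a UAS reporter driven by GAL4-VP16 transactivation; higher means less reporter light so more repression of VP16 activity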
Hits are given with their value; . = inactive; / = no result given.

SMILES | HIV Env fusion | NR2E3 ag-1 | V-ATPase pH | FXN GAA850 act | NR2E3 ag-2 | GalR3 antag | NR2E3 ag confirm | GAL4-VP16 luc
COc1ccc(-c2csc(NC(=O)Cc3cc(OC)c(OC)c(OC)c3)n2)cc1OC | . | . | . | . | . | . | . | .
O=C(Nc1ccc2c(c1)OCO2)N[C@H]1C=C[C@@H](CC(=O)N2CCN(c3ccccc3)CC2)O[C@H]1CO | . | / | / | / | / | / | / | /
CSc1ccc(S(=O)(=O)Nc2ccc(N3CCOCC3)c(Cl)c2)cc1 | / | . | . | . | . | . | . | .
C[C@@H]1CN([C@@H](C)CO)C(=O)c2cccc(NS(=O)(=O)c3ccc(F)cc3)c2O[C@@H]1CN(C)CC1CC1 | . | / | / | / | / | / | / | /
Cc1nc2c(C(=O)NCCC(C)C)c[nH]n2c(=O)c1Cc1ccccc1F | / | 100 | . | . | . | . | 86 | .
Cc1cc(N2CCCCC2)nc(NCc2ccccc2)n1 | . | . | . | . | . | . | / | /
Cc1cc(Cl)ccc1OC(C)C(=O)Nc1ccc(C(=O)Nc2ccccc2C(=O)O)cc1 (stereo not given) | . | . | . | . | . | . | . | .
CS(=O)(=O)N(CC(=O)N1CCN(c2cccc(Cl)c2)CC1)C1CCCCC1 | / | . | . | . | . | . | / | /
Nc1nc2ccc(Cl)cc2cc1C(=O)NCCc1ccc(Cl)cc1Cl | . | / | / | / | / | . | / | /
COc1ccc(NC(=O)N[C@H]2CC[C@@H](CCNS(=O)(=O)c3ccccc3F)O[C@@H]2CO)cc1 | . | / | / | / | / | / | / | /
Oc1ccc(Cl)cc1Sc1cc(Cl)ccc1O | / | . | . | . | / | . | 100 | .
CCOC(=O)c1ccc(Oc2cn[nH]c2-c2ccc(OCC(=O)NN)cc2O)cc1 | . | . | . | . | . | . | / | /
Nc1nc2cc3c(cc2cc1C(=O)NCc1ccc(F)cc1)OCO3 | / | 88 | / | / | / | / | 94 | 72
CN1C(=O)c2cc(NC(=O)c3ccccc3Cl)ccc2OC[C@H]2O[C@H](CC(=O)NCC(F)(F)F)CC[C@@H]21 | . | / | / | / | / | / | / | /
C[C@@H]1CN([C@@H](C)CO)C(=O)c2cccc(NC(=O)C3CCOCC3)c2O[C@H]1CN(C)S(C)(=O)=O | . | / | / | / | / | / | / | /
Cc1ccc(/C=C2/SC(=S)N(CCCC(=O)Nc3ccc(O)cc3)C2=O)cc1 | 55 | 88 | . | . | / | . | . | 90
O=C(CSc1ccccc1)N1CCC(N2CCC(C(=O)N3CCCC3)CC2)CC1 | . | 88.1 | . | . | . | . | . | .
O=C(C[C@@H]1CC[C@H]2[C@@H](COC[C@@H](O)CN2Cc2cccc(Cl)c2)O1)NCC1CCCCC1 | . | / | / | / | / | / | / | /
c1csc(CCNc2ncnc3sc4c(c23)CCC4)c1 | . | 93 | . | . | . | . | 98 | 87
Cc1nc(SCC(=O)Nc2nc3ccccc3s2)c(C#N)c(C)c1C | 63 | 93 | . | . | . | . | 84 | 81
CC(O)(c1cccnc1)c1nc(-c2ccc(F)c(Cl)c2)cs1 (stereo not given) | . | . | / | . | / | . | . | .
N#C[C@@H]1[C@@H](c2ccc(C3=CCCCC3)cc2)[C@@H](CO)N1C(=O)NC1CCCCC1 | . | / | / | / | / | / | / | /
O=C(C[C@H]1CC[C@H](NC(=O)Cc2ccccn2)[C@@H](CO)O1)NCCc1ccncc1 | . | / | / | / | / | / | / | /
CC(C)C#Cc1cnc2c(c1)C(=O)N([C@@H](C)CO)C[C@H](C)[C@@H](CN(C)C(=O)C1CCC1)O2 | . | / | / | / | / | / | / | /
O=C(N[C@@H]1CC[C@@H](CCNC(=O)C2CCCCC2)O[C@H]1CO)c1ccccn1 | . | / | / | / | / | / | / | /
SMILES | HIV Env fusion | NR2E3 ag-1 | V-ATPase pH | FXN GAA850 act | NR2E3 ag-2 | GalR3 antag | NR2E3 ag confirm | GAL4-VP16 luc
CSc1ccccc1CNc1nc(NCC2CC2)nc2ccsc12 | 56.3 | 71.6 | / | . | / | . | . | .
COc1ccc(C)cc1NC(=O)c1ccccc1NS(=O)(=O)c1ccc(Cl)s1 | . | 101 | . | . | . | . | 99 | 90
CC(C)(C)c1ccc(-n2ncc3c2CCCC3NC(=O)CN2CCOC2=O)cc1 (stereo not given) | . | . | . | . | . | . | . | .
C[C@@H]1CCCCO[C@H](CN(C)CC2CCCCC2)[C@H](C)CN([C@H](C)CO)C(=O)c2cc(NS(=O)(=O)c3cn(C)cn3)ccc2O1 | . | / | / | / | / | / | / | /
COc1cc2c(oc(=O)c3cc(C)cc(OC)c32)c2c(C3OC(C)C(O)C(C)(O)C3O)ccc(O)c12 (stereo not given) | 56.3 | . | . | . | / | . | 71.1 | .
CC(C)c1ccc(-c2nc3ccccc3s2)cc1 | . | 87.6 | . | . | . | . | 71.3 | .
C=C[C@]1(C)C=C2C(=O)[C@@]3(O)OC(=O)[C@@]4(CCCC(C)(C)[C@H]34)[C@@]2(O)CC1 | . | 92 | / | / | / | . | 91 | .
Nc1ccc(Br)cc1-c1nc2ccccc2[nH]c1=O | . | . | . | . | . | . | 91 | 77
Cc1csc2ncnc(N3CCN(C(=S)Nc4ccc(F)cc4F)CC3)c12 | . | . | . | . | . | . | 93.3 | 82.0
COCC1=C2[C@@H](c3ccccc3)OB(O)C[C@@H]2[C@@H]2C(=O)N(Cc3ccccc3)C(=O)[C@@H]2C1 | . | / | / | / | / | / | / | /
CN(C)c1ccc(/C=C/c2ccc3ccccc3[n+]2C)cc1 | / | . | . | . | . | . | 86.7 | .
Cc1ccc(/C=C/C(=O)O)cc1S(=O)(=O)N1CCc2ccccc21 | . | . | . | . | . | . | / | /
O=C(NCc1ccco1)c1cccc(NC(=O)c2ccccc2)c1 | . | . | . | . | . | . | . | .
CN(C)C(=O)C[C@H]1C[C@H]2c3cc(NS(=O)(=O)c4ccc(F)cc4)ccc3O[C@H]2[C@@H](CO)O1 | . | / | / | / | / | / | / | /
O=S(=O)(C/C(=C/CO)S(=O)(=O)c1ccccc1)c1ccccc1 | . | . | . | . | . | . | . | .
CCCNC(=O)Nc1ccc2c(c1)C(=O)N(C)[C@H]1CC[C@H](CC(=O)NC)O[C@@H]1CO2 | . | / | / | / | / | / | / | /
Cc1ccc(NC(=O)CSc2nnc(-c3cccnc3)s2)cc1 | . | . | . | . | . | . | / | /
CCOc1ccc(NS(=O)(=O)c2ccc(C(=O)N3CCCCCC3)cc2)cc1 | / | 73.2 | . | . | . | . | . | .
CC(C)NC(=O)Nc1ccc2c(c1)C(=O)N([C@@H](C)CO)C[C@@H](C)[C@@H](CN(C)S(=O)(=O)c1cn(C)cn1)O2 | . | / | / | / | / | / | / | /
